How the values were obtained:
Endothelin-1 receptor = molecular target: T1, Endothelin-1 receptor (Homo sapiens, UniProt P25101); assay: In vitro inhibition of endothelin binding to human Endothelin A receptor using [125I]-labeled ET-1 competition assay
T1 sequence (P25101 whole entry): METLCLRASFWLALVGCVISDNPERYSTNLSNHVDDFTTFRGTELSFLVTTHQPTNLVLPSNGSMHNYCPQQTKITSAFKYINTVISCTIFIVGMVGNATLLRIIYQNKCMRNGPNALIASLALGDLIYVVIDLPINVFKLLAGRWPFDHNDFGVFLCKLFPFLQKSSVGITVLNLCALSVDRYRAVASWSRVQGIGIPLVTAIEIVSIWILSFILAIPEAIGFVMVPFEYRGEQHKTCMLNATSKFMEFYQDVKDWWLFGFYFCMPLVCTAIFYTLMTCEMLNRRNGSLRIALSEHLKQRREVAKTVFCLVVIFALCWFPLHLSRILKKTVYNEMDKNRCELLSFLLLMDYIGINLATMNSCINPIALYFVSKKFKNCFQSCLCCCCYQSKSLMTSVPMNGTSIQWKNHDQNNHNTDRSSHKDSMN
Summary of the method: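 Membranes from confluent TE 671 cells (endogenous human ETA), DNase-treated, 3 mg/tube. Buffer 30 mM HEPES pH 7.4, 150 mM NaCl, 5 mM MgCl2, 0.05% bacitracin, final 0.25% DMSO. Tracer 4 pM [125I]ET-1, nonspecific binding with 100 nM ET-1. Incubated 16–18 h at 24 °C, centrifuged, bound radioactivity gamma-counted. Run in triplicate.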

[1] = molecular target: T2, Endothelin receptor type B (Homo sapiens, UniProt P24530); assay: In vitro inhibition of endothelin binding to human Endothelin B receptor using [125I]-labeled ET-1 competition assay
T2 sequence (P24530 whole entry): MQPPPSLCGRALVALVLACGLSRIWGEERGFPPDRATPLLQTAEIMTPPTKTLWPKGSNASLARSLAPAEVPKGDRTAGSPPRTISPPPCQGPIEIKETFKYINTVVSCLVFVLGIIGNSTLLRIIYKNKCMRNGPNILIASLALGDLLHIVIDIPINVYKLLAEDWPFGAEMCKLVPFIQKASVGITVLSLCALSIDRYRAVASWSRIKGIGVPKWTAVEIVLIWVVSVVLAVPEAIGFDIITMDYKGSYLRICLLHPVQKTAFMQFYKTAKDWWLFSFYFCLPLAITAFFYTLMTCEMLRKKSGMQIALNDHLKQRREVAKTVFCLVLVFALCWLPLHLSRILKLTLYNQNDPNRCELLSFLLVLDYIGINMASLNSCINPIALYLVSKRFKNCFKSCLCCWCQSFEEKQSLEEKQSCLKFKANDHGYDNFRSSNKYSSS
Summary of the method: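 Membranes (0.75 mg/tube) from COS 7 cells transfected with human ETB. Buffer 30 mM HEPES pH 7.4, 150 mM NaCl, 5 mM MgCl2, 0.05% bacitracin, final 0.25% DMSO. Tracer 4 pM [125I]ET-1, nonspecific binding with 100 nM ET-1. Incubated 16–18 h at 24 °C, bound radioactivity gamma-counted. Run in triplicate.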

[2] = Compound at dose 60 mg/kg was administered to rats and Serum half life was determined; format: ADME, organism-based; parameters: dose 60 mg/kg; conditions: rat
Rattus norvegicus = assay: % inhibition of ET-1 induced pressor response in conscious rats 30 min after intravenous administration of 15 mg/kg of the compound; format: functional; conditions: 0.5 h
Summary of the method: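 Conscious rats rested 60 min in a restrainer. Autonomic blockade by iv atropine methyl nitrate (3 mg/kg) plus propranolol (2 mg/kg). Vehicle was 1 M Tris base or sodium bicarbonate. Control iv bolus ET-1 challenge ([…]), antagonist iv bolus once MAP returned to baseline, second ET-1 challenge 30 min later. Inhibition = 100 × (control − antagonist max pressor response)/control max pressor response.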

[3] = Compound at dose 60 mg/kg was administered to rats and Serum half life was determined; range = 2.5-3 h; format: ADME, organism-based; parameters: dose 60 mg/kg; conditions: rat

Compound	IC50 (Endothelin-1 receptor)	IC50 [1]	half-life [2]	inhibition in vivo at 15 mg/kg (Rattus norvegicus)	half-life [3]
Cc1noc(NS(=O)(=O)c2ccsc2C(=O)Nc2ccccc2C(=O)O)c1Br	214 nM	19.5 µM			
CCCCc1ccc(NC(=O)c2sccc2S(=O)(=O)Nc2onc(C)c2Br)cc1	200 nM	6.17 µM			
COc1cc(NC(=O)c2sccc2S(=O)(=O)Nc2onc(C)c2Cl)c(C(=O)O)cc1OC	1430 nM	> 100 µM			
Cc1noc(NS(=O)(=O)c2ccsc2C(=O)Nc2cc3c(cc2OCCO)OCO3)c1Cl	5.1 nM	14.4 µM			
Cc1noc(NS(=O)(=O)c2ccsc2C(N)=O)c1Br		> 100 µM			
Cc1ccc(NC(=O)c2sccc2S(=O)(=O)Nc2onc(C)c2Cl)cc1	15 nM				
Cc1noc(NS(=O)(=O)c2ccsc2C(=O)Nc2cccc(C(=O)O)c2)c1Br		117 µM			
Cc1noc(NS(=O)(=O)c2ccsc2C(=O)N(C)c2ccccc2)c1Br	1910 nM	> 100 µM			
CCC(C)c1ccc(NC(=O)c2sccc2S(=O)(=O)Nc2onc(C)c2Br)cc1 (stereo not drawn)	54 nM	5.89 µM			
Cc1noc(NS(=O)(=O)c2ccsc2C(=O)Nc2cc3c(cc2C#N)OCO3)c1Cl	3.4 nM	40.4 µM	150 min	20%	
Cc1ccccc1NC(=O)c1sccc1S(=O)(=O)Nc1onc(C)c1Br	27 nM	> 100 µM			
COc1ccc(NC(=O)c2sccc2S(=O)(=O)Nc2onc(C)c2Cl)c(OC)c1	15 nM	51.9 µM			
Cc1noc(NS(=O)(=O)c2ccsc2C(=O)Nc2cc3c(cc2CC(=O)N(C)C)OCO3)c1Cl	9.3 nM				
Cc1noc(NS(=O)(=O)c2ccsc2C(=O)Nc2ccc(C(C)C)cc2)c1Br	20 nM	4.37 µM			
Cc1noc(NS(=O)(=O)c2ccsc2C(=O)Nc2ccc(O)nn2)c1Br	65 nM				
COc1ccc(NC(=O)c2sccc2S(=O)(=O)Nc2onc(C)c2Br)cc1	24 nM	30.2 µM			
Cc1cc(NC(=O)c2sccc2S(=O)(=O)Nc2onc(C)c2Cl)no1	57 nM				
COc1ccccc1NC(=O)c1sccc1S(=O)(=O)Nc1onc(C)c1Br	132 nM	61.7 µM			
Cc1noc(NS(=O)(=O)c2ccsc2C(=O)Nc2ccc3c(c2)OCO3)c1Br	19 nM	10.1 µM			
Cc1noc(NS(=O)(=O)c2ccsc2C(=O)Nc2ccccc2)c1Br	166 nM	77.6 µM			
COc1cccc(NC(=O)c2sccc2S(=O)(=O)Nc2onc(C)c2Br)c1	85 nM	63.1 µM			
Cc1noc(NS(=O)(=O)c2ccsc2C(=O)Nc2cc3c(cc2CC#N)OCO3)c1Cl	3.8 nM	25.7 µM			

Compound	IC50 (Endothelin-1 receptor)	IC50 [1]	half-life [2]	inhibition in vivo at 15 mg/kg (Rattus norvegicus)	half-life [3]
Cc1ccc(NC(=O)c2sccc2S(=O)(=O)Nc2onc(C)c2Cl)nc1	13 nM	44.7 µM			
CC(=O)c1cc2c(cc1NC(=O)c1sccc1S(=O)(=O)Nc1onc(C)c1C)OCO2	31 nM	> 100 µM			
COc1cc(NC(=O)c2sccc2S(=O)(=O)Nc2onc(C)c2Cl)c(C(N)=O)cc1OC	10.8 nM	61 µM			
Cc1noc(NS(=O)(=O)c2ccsc2C(=O)Nc2cccc(O)c2)c1Br	146 nM	67.5 µM			
COc1cccc(NCc2sccc2S(=O)(=O)Nc2onc(C)c2Br)c1	933 nM	7.59 µM			
Cc1ccc(NC(=O)c2sccc2S(=O)(=O)Nc2onc(C)c2Cl)c(O)c1	6.6 nM	8.24 µM			
COc1ccc(NC(=O)c2sccc2S(=O)(=O)Nc2onc(C)c2Cl)c(C)c1	2.6 nM	14 µM			
Cc1noc(NS(=O)(=O)c2ccsc2C(=O)Nc2ccc(-c3ccccc3)cc2)c1Br	977 nM	8.71 µM			
COC(=O)c1cc(OC)c(OC)cc1NC(=O)c1sccc1S(=O)(=O)Nc1onc(C)c1Cl	549 nM	> 100 µM			
CCc1ccc(NC(=O)c2sccc2S(=O)(=O)Nc2onc(C)c2Br)cc1	17 nM	7.41 µM			
CC(=O)c1cc2c(cc1NC(=O)c1sccc1S(=O)(=O)Nc1onc(C)c1Cl)OCO2	10 nM	32.6 µM		18%	180 min
CC(=O)OCCOc1cc2c(cc1NC(=O)c1sccc1S(=O)(=O)Nc1onc(C)c1Cl)OCO2	6.1 nM	15.8 µM			
Cc1cccc(NC(=O)c2sccc2S(=O)(=O)Nc2onc(C)c2Br)c1	104 nM	67.4 µM			
Cc1ccc(NC(=O)c2sccc2S(=O)(=O)Nc2onc(C)c2Br)cc1	12 nM	9.12 µM			
Cc1cc2c(cc1NC(=O)c1sccc1S(=O)(=O)Nc1onc(C)c1Cl)OCO2		35.5 µM			
Cc1noc(NS(=O)(=O)c2ccsc2C(=O)Nc2ccc(C(C)(C)C)cc2)c1Br	47 nM	6.92 µM			
Cc1noc(NS(=O)(=O)c2ccsc2C(=O)Nc2cc3c(cc2CCCO)OCO3)c1Cl	6 nM	9.08 µM			
Cc1noc(NS(=O)(=O)c2ccsc2C(=O)NCc2ccccc2)c1Br	229 nM	97.7 µM			
COc1cc(C#N)c(NC(=O)c2sccc2S(=O)(=O)Nc2onc(C)c2Cl)cc1OC	3.9 nM	12.2 µM			
Cc1ccc(NC(=O)c2sccc2S(=O)(=O)Nc2onc(C)c2C)cc1	32 nM	67.6 µM			
Cc1nnc(NC(=O)c2sccc2S(=O)(=O)Nc2onc(C)c2Cl)s1	1290 nM	> 100 µM			

Reference: ChEMBL document CHEMBL1130042, “Structure-activity relationships of N2-aryl-3-(isoxazolylsulfamoyl)-2-thiophenecarboxamides as selective endothelin receptor-A antagonists” (J Med Chem, 1997)
